# KCNQ1 pot – human KCNQ1 channel potentiation or activation; B-score at 10 µM; CHO-K1 KCNQ1, thallium flux FluxOR fluorescence; active compounds read high; AID 2648; 310,000 compounds, 0.35% hits;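 active means fluorescence ratio B-score, a plate-corrected score, at least three library SD, with initial intensity B-score within 5 SD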
#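 System: Stable KCNQ1 CHO-K1 line | Incubation: 90 min dye loading and 20 min compound exposure, both at room temperature | Measure: Ratio B score | Medium: Assay buffer for compound exposure, DMSO matched across wells | Compound dosing: Single-concentration screen | Probe or stimulus: K+/Tl+ depolarizing stimulus | Measured by: Kinetic FluxOR fluorescence, 10 s baseline plus 110 s post-stimulus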
# hERG protect – compounds protecting human hERG from proarrhythmic drug block; 310,000 compounds, 0.51% hits; AID 1511; activation (rescue from dofetilide block), less the hit threshold, % at 10 µM; Q12809; CHO-hERG, FluxOR thallium flux, dofetilide IC70 present;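 active means activation above the mean of controls blocked by dofetilide plus 5 SD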;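 further: thallium influx through hERG after potassium depolarization seen as dye fluorescence rise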
# KCNK9 block – human KCNK9 channel inhibition; 310,000 compounds, 1.2% hits; AID 488922; B-score at 10 µM; Q9NPC2; HEK293 KCNK9, FluxOR thallium flux fluorescence; active compounds read low;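 active means ratio B-score over 3 SD below the library mean, with starting fluorescence within 5 SD of its mean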;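 further: negative B-score means less thallium flux so channel inhibition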
# Target sequence (Q9NPC2 whole entry, looked up): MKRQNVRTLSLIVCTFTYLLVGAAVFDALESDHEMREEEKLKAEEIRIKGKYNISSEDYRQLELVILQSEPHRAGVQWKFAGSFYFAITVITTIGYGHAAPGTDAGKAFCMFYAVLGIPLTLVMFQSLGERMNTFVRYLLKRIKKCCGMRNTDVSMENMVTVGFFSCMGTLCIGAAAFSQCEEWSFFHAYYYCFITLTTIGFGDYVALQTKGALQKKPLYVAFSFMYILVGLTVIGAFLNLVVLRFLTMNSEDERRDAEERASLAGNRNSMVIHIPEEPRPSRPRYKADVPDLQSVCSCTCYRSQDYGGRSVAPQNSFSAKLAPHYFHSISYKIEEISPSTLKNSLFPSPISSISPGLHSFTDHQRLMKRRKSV
# KCNQ1 block – blocks the human KCNQ1 potassium channel; B-score at 10 µM; 310,000 compounds, 1.3% hits; CHO-K1 KCNQ1, FluxOR thallium flux fluorescence; active compounds read high; P51787;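 active means compounds whose thallium flux B-score, printed positive for inhibition, exceeds three library SD while starting fluorescence stays within three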;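 further: channel opened by potassium depolarization with thallium stimulus after 20 min compound exposure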
# KCC2 mod – modulates chloride dependent transport by human KCC2; Q9H2X9; KCC2 cells, thallium flux FluoZin-2 fluorescence; B-score of Tl+ flux slope (higher = more flux/activation; lower = inhibition) at 10 µM; 190,000 compounds, 2.2% hits; AID 1456;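 active means thallium flux slope and its plate-corrected score both differing from the plate sample mean at a set confidence after two filtering rounds, in either direction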;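 further: slope of fluorescence scaled to starting intensity during 10 to 20 s after thallium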
# KCNK3 block – human KCNK3 channel inhibition, primary screen. CHO-KCNK3 thallium flux, FluxOR fluorescence; active compounds read low. O14649. B-score at 10 µM. 340,000 compounds, 0.84% hits;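 active means B-score under library mean minus 4 SD, starting fluorescence ratio at most library mean plus 5 SD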;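 further: more negative B-score means stronger inhibition of thallium flux through KCNK3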
# KCNQ1 block val – reconfirmed blocker of the human KCNQ1 potassium channel; inhibition, % at 10 µM; KCNQ1 cell line, FluxOR thallium flux fluorescence; 1,600 compounds, 93% hits; shares compounds with KCNQ1 block; AID 588353;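 active means primary screen active, with duplicate mean exceeding buffer control mean plus 3 SD of buffer wells, cut at about 28% in these data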
# CHO Tl flux – counter-screen for KCNQ1 inhibitors: effect in parental CHO cells. shares compounds with KCNQ1 block. parental CHO-K1, FluxOR thallium flux fluorescence ratio; active compounds read low; zero means no signal rise above baseline. fluorescence ratio (Tl flux) at 10 µM. 1,600 compounds, 21% hits;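 active means mean of duplicate thallium-flux fluorescence ratios in parental host cells more than 5 SD below the buffer control mean, cut at about 0.38 in these data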;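 further: ratio is peak minus minimum fluorescence divided by baseline fluorescence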
# KCNQ1 ephys val – human KCNQ1 inhibition validated by electrophysiology | KCNQ1-CHO cells, automated patch clamp current | AID 624120 | 490 compounds, 20% hits | calls only at 10 µM | shares compounds with KCNQ1 block;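 active means KCNQ1 current drop exceeding 3 SD of negative control wells, seen in both duplicate runs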;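 further: steady state current during a 2 s step from -80 to +40 mV; negative values mean current inhibition and positive values mean potentiation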
# KCNQ2 inh – KCNQ1 inhibitor that also blocks rat KCNQ2 channel. AID 651746. 1,600 compounds, 71% hits. shares compounds with KCNQ1 block. KCNQ2 cells, FluxOR thallium flux fluorescence. inhibition, % at 10 µM;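 active means mean percent inhibition of the KCNQ2 thallium signal more than 5 SD above the buffer-only control wells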;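 further: KCNQ2 expressed in CHO cells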
# KCNQ1-KCNE1 inh – selectivity of KCNQ1 inhibitors: inhibition of human KCNQ1/KCNE1 channel. shares compounds with KCNQ1 block. KCNQ1/KCNE1 cells, FluxOR thallium flux fluorescence. inhibition, % at 10 µM. 1,600 compounds, 77% hits. AID 652147;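 active means mean percent inhibition of duplicate wells above the buffer-only control mean plus 3 SD of those controls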
# Numbers stand for hits; n = inactive; x = no result given; + = active, no number. This is a sample that favours compounds with a hit; in the whole collection about 4.1% have one here.
SMILES,KCNQ1 pot,hERG protect,KCNK9 block,KCNQ1 block,KCC2 mod,KCNK3 block,KCNQ1 block val,CHO Tl flux,KCNQ2 inh,KCNQ1-KCNE1 inh,others
S=c1nc2ccccc2c2nc(-c3ccccc3Cl)[nH]n12,n,n,n,n,x,n,x,x,x,x,
CS(=O)(=O)N1CCC(Oc2ccccc2C(=O)N2CCC[C@H]2CO)CC1,n,n,n,n,x,n,x,x,x,x,
COc1ccc(C(=O)NCc2nnc(SCC(=O)Nc3cc(Cl)ccc3OC)o2)cc1,n,n,n,n,x,n,x,x,x,x,
O=C(CSc1nnc(NC(=O)c2ccc(F)cc2)s1)NC1CCCC1,n,n,n,n,x,n,x,x,x,x,
COc1cc(SC#N)ccc1N=Cc1c(C)[nH]n(-c2ccc(Cl)cc2)c1=O,n,n,n,n,n,n,x,x,x,x,
c1ccc(CNc2c3ccccc3nc3ccccc23)cc1,n,n,n,8,x,n,39,n,66%,48%,
Nc1ccc2nc3c(=O)n(C4CCCCC4)c(=O)[nH]c3nc2c1,n,n,n,24,n,n,+,0.1,n,n,
O=c1ccc2c(-c3ccccc3)c3ccc(O)cc3oc-2c1,n,n,n,24,x,n,+,0,n,n,
Fc1ccccc1NC(=S)NCCc1cccc(Cl)c1,n,n,n,n,x,n,x,x,x,x,
C[C@]12CC[C@H](O)CC1=C[C@H](O)C1C2CC[C@@]2(C)C1CC[C@@]2(O)C#Cc1ccc(CN)cc1 (stereo not given in full),x,x,x,x,x,n,x,x,x,x,
CCCCOc1ccc(N(CC(=O)NCc2ccccc2)C(=O)c2csnn2)cc1,n,n,n,n,x,n,x,x,x,x,
CCCc1cc(C(=O)Nc2ccc(C(=O)c3ccc(C)cc3)cc2)n(C)n1,n,n,n,11,x,n,170.0,0.36,139.7%,+,
O=C(Nc1ccccc1F)Nc1cccc2ccc(O)cc12,n,n,n,9,n,n,80,n,64%,n,
COc1ccc(C(NC(=O)C2CCCCC2)c2c(O)ccc3ccccc23)cc1 (stereo not given),n,n,n,7,n,n,82,n,89%,92%,
O=S(=O)(c1ccc(S(=O)(=O)N(Cc2ccc(F)cc2)C2CCCC2)cc1)N1CCCC1,n,n,n,6,n,n,57,n,n,94%,
CCN(CC(=O)NCc1cccs1)C(=O)c1ccc(NS(=O)(=O)c2cccc([N+](=O)[O-])c2)cc1,n,n,n,n,x,n,x,x,x,x,
COc1ccc(NC(=O)c2ccc(CN3CCN(c4ccccc4)CC3)cc2)cc1,n,n,n,6,n,n,n,n,n,n,
CC1CCN(S(=O)(=O)c2nnc(NC(=O)c3cccc(Cl)c3)s2)CC1,n,n,n,9,x,n,32,n,n,n,
CCC(C)Nc1nc(-c2cccc(OC)c2O)nc2ccccc12 (stereo not given),n,n,n,11,n,-12,125,0.31,n,139%,
O=S1(=O)CCN(Cc2ccccc2C(F)(F)F)CC1,n,n,n,n,n,n,x,x,x,x,
O=C(CN1C(=O)NC2(CCCCCC2)C1=O)NCCc1ccccc1,x,x,x,x,x,n,x,x,x,x,
O=C(C1CCCCC1)N1CCCc2ccccc21,n,n,n,n,x,n,x,x,x,x,
